Experimental data collected from several papers.
Observed: microbial growth

CCCCCCC/C=C/C(=O)N1C(=O)/C(=C(\O)CCCC)C(=O)C1CC(C)C (stereo not drawn) has an MIC of > 200 µg/mL (Stenotrophomonas maltophilia; ATCC13637).
The MIC of O=C(Nc1ccc2c(c1)OC(F)(F)O2)Nc1ccc(Cl)c(C(F)(F)F)c1 is reported as > 100 µM (Klebsiella aerogenes; DSM30053).
With O=C1NC(=S)N/C1=C\c1c2ccccc2c(-c2ccc(N(c3ccccc3)c3ccccc3)cc2)c2ccccc12 the MIC was > 1000 µg/mL (Streptococcus mutans; broth dilution; ATCC25175).
CCc1cc(Nc2cc(=O)n(CCCCO)c(=O)[nH]2)ccc1C gave an MIC of > 32 µg/mL (Bifidobacterium; agar dilution; 48 h).
With CCCCCCC/C=C/C(=O)N1C(=O)/C(=C(/C)O)C(=O)C1CO (stereo not drawn) the MIC was > 200 µg/mL (Stenotrophomonas maltophilia; ATCC13637).
For O=c1[nH]c(NCc2ccc(Cl)c(Cl)c2)nc2ncn(CCCCCN3CCOCC3)c12, the MIC was > 32 µg/mL (Bifidobacterium; agar dilution; 48 h).
For CN[C@H](CC(C)C)C(=O)N[C@H]1C(=O)N[C@@H](CC(N)=O)C(=O)N[C@H]2C(=O)N[C@H]3C(=O)N[C@H](C(=O)N[C@H](C(=O)O)c4cc(O)cc(O)c4-c4cc3ccc4O)[C@H](O)c3ccc(c(Cl)c3)Oc3cc2cc(c3O[C@@H]2O[C@H](CO)[C@@H](O)[C@H](O)[C@H]2O[C@H]2C[C@](C)(N)[C@H](O)[C@H](C)O2)Oc2ccc(cc2Cl)[C@H]1O, the MIC was 0.98 µg/mL (Streptococcus mutans; broth dilution; ATCC25175).
CCCCCCC/C=C/C(=O)N1C(=O)/C(=C(/C)O)C(=O)C1CCCCN (stereo not drawn) has an MIC of > 200 µg/mL (Stenotrophomonas maltophilia; ATCC13637).
O=C1NC(=S)S/C1=C\c1ccc(-c2ccc(N(c3ccccc3)c3ccccc3)cc2)c2ccccc12 has an MIC of 1000 µg/mL (Streptococcus pyogenes; broth dilution; ATCC19615).
For CC(C)Oc1c(NC(=O)c2ccc(NC(=O)[C@H](CC(N)=O)NC(=O)c3ccc(NC(=O)c4ccc(C#N)s4)cc3)cc2)ccc(C(=O)Nc2ccc(C(=O)O)cc2)c1O, the MIC was 0.25 µg/mL (Klebsiella aerogenes; DSM30053).
O=C1NC(=S)S/C1=C\c1c2ccccc2c(-c2ccc(N(c3ccccc3)c3ccccc3)cc2)c2ccccc12 gave an MIC of > 1000 µg/mL (Streptococcus pyogenes; broth dilution; ATCC19615).
The MIC of CCCCCCC/C=C/C(=O)N1C(=O)/C(=C(\O)c2ccc(O)cc2)C(=O)C1CC(C)C (stereo not drawn) is reported as 200 µg/mL (Stenotrophomonas maltophilia; ATCC13637).
With O=C1NC(=S)S/C1=C\c1ccc(-c2ccc(N(c3ccccc3)c3ccccc3)cc2)cc1 the MIC was 1000 µg/mL (Streptococcus pyogenes; broth dilution; ATCC19615).
The MIC of CCCCCCC/C=C/C(=O)N1CC(=O)/C(=C(\C)O)C1=O is reported as 100 µg/mL (Stenotrophomonas maltophilia; ATCC13637).
CO[C@@H](C(N)=O)[C@H](NC(=O)c1ccc(NC(=O)c2ccc(C#N)cc2)cc1)C(=O)Nc1ccc(C(=O)Nc2ccc(C(=O)Nc3ccc(C(=O)O)cc3)c(O)c2OC(C)C)cc1 has an MIC of 2 µg/mL (Klebsiella aerogenes; DSM30053).
